“Also recorded” adds a separate entry of the source. Read-outs that look alike come from different tables or passages of the source.
Key:
[1] = biological target: T1, CatSper (Homo sapiens, UniProt Q7RTX7+Q86XQ3+Q8NEC5+Q96P56); details: read-out: EC50, patch-clamp electrophysiology; ref Lishko et al., 2011; cited from earlier work
[2] = biological target: T1, CatSper; details: read-out: EC50, rapid-mixing calcium fluorimetry; ref Strunker et al., 2011; cited from earlier work
[3] = biological target: T1, CatSper; experiment: Human sperm calcium influx assay, activation; assay type: cell-based; details: for Emax: read-out: Emax, %, Steroid Alone; for effect on [Ca2+]i as activator: concentrations up to 10 µM
Method in brief: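 Semen from healthy donors was liquefied at 37 °C, washed twice in low pH/low K+ buffer (pH 6.7, 0.2 mM CaCl2), then loaded with 10 µM Fluo-4-AM plus 1 mM probenecid, 30 min, room temperature, dark. On FLIPR, buffer was added first, then openers 2 min later. Fluorescence was read for 7 min at 2-s intervals. EC50 came from 8-point, 3-fold dilutions in duplicate, peak height, four-parameter fit. Emax is relative to 3 µM progesterone. Activators were retested with 30 µM mibefradil.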

[4] = system: human sperm; experiment: Computer-assisted sperm analysis; assay type: cell-based; details: CASA, human sperm, up to 30 µM
Method in brief: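 Donor semen was liquefied ≥40 min at 37 °C, then swim-up in HAM's F10 for 1 h at 37 °C, 5% CO2. Cells were adjusted to 10x10^6/mL and capacitated in HAM's F10 with 5% BSA and 15 mM NaHCO3 at 37 °C, 5% CO2, with test compound or DMSO. HAM was induced with 100 nM progesterone or 100 nM PGE1. CASA at 37 °C used ≥10 fields, ≥200 cells. Motility classes came from VAP/VSL/VCL-derived LIN and STR, normalized to vehicle controls, ≥3 experiments.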

[5] = biological target: T1, CatSper; assay type: cell-based; details: for IC50: human sperm
[6] = biological target: T1, CatSper; experiment: Activator concentration-response curves in the presence of increasing inhibitor; assay type: cell-based
Method in brief: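 Washed human donor sperm in low pH/low K+ buffer (pH 6.7) were loaded with 10 µM Fluo-4-AM plus 1 mM probenecid, 30 min, room temperature, dark. FLIPR read: ex 470–495/em 515–575 nm. Activator concentration-response curves were run with increasing concentrations of competitive antagonist, added 2 min before the activator. Activator EC50 values were taken from maximal peak height (four-parameter fit). pKB came from Schild regression.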

[7] = pEC50, calcium influx, Steroid Alone, human sperm, mean ±SD
[8] = KB, Leff-Dougall analysis, averaged across the activators, PROG, PGE1 and l-sirenin
[9] = Leff-Dougall pKB, opener PGE1, from IC50, mean ± SD
[10] = Leff-Dougall pKB, opener PROG, from IC50, mean ± SD
[11] = Leff-Dougall pKB, opener l-Sirenin, from IC50, mean ± SD
[12] = pIC50, inhibition of PGE1-induced calcium influx, opener 10 nM PGE1 (EC80), mean ±SD
[13] = pIC50, inhibition of l-sirenin-induced calcium influx, opener 3 µM l-sirenin (EC80), mean ±SD
[14] = Schild pKB, opener PGE1, mean ± standard error
[15] = Schild pKB, opener PROG, mean ± standard error
[16] = Schild pKB, opener l-Sirenin, mean ± standard error
[17] = average pKB, Schild analysis, averaged across the activators, PROG, PGE1 and l-sirenin, mean ±SD

Row | SMILES | EC50 [3, 7] [µM] | Emax [3] [%] | effect on total and progressive sperm motility [4] | Kb [5, 8] [µM] | Kb [5, 9] [µM] | Kb [5, 10] [µM] | Kb [5, 11] [µM] | IC50 [5, 12] [µM] | IC50 [5, 13] [µM] | Kb [6, 14] [µM] | Kb [6, 15] [µM] | Kb [6, 16] [µM] | Kb [6, 17] [µM] | effect on [Ca2+]i as activator [3] | further results
1 | CC(=O)[C@H]1CC[C@H]2[C@@H]3CCC4=CC(=O)CC[C@]4(C)[C@H]3CC[C@]12C [compound 1, progesterone] | 0.00372 | 111 |  |  |  |  |  |  |  |  |  |  |  |  | EC50 [1]: 0.0077 µM; EC50 [2]: 0.042 µM; EC50 ([3]; EC50, increase of [Ca2+]i in human sperm): 0.0037 µM; time at which the calcium signal peaked ([3]; then decayed slowly for up to 300 seconds): ~100 s
2 | CC(=O)O[C@]1(C(C)=O)CC[C@H]2[C@@H]3C[C@H](C)C4=CC(=O)CC[C@]4(C)[C@H]3CC[C@@]21C [compound 4, medroxyprogesterone acetate] | > 10 | 17 | reduced total and progressive motility at 30 µM but not at lower concentrations | 1.6 | 1 | 0.692 | 6.31 | 9.77 | 6.17 | 4.17 | 0.646 | 6.03 | 2.51 |  | effect on [Ca2+]i as activator ([3]; listed as MPA): little effect on [Ca^2+]i; also recorded: negligible activity; Kb ([5]; mean pKB, Leff-Dougall analysis, averaged across the activators, PROG, PGE1 and l-sirenin, mean ±SD): 1.66 µM
3 | C#C[C@]1(O)CC[C@H]2[C@@H]3CCC4=CC(=O)CC[C@@H]4[C@H]3CC[C@@]21CC [compound 5, levonorgestrel] |  | 15 | no significant effect | 4.5 | 3.16 | 3.39 | 8.51 | 30.2 | 81.3 | 437 | 0.158 | 56.2 | 15.8 | negligible activity | EC50 [3]: > 10 µM
4 | C[C@]12CCC(=O)C=C1CC[C@@H]1[C@@H]2[C@@H](O)C[C@]2(C=O)[C@@H](C(=O)CO)CC[C@@H]12 [compound 6, aldosterone] |  |  | no significant effect | 5.1 | 6.03 | 3.47 | 6.46 | 57.5 | 61.7 | 724 | 4.17 | 15.1 | 36.3 | did not increase [Ca^2+]i; also recorded: negligible activity | 
